This is an account of results in ChEMBL document CHEMBL3526049 (Drug Metab Dispos, 2012).

What all share (format): ADME, organism-based
A short description of data set [1]: AUC (infinity) in MRP2-deficient Wistar rat at 5 mg/kg, iv by LC-MS/MS analysis. More on the design: dose 5 mg/kg, route intravenous, time infinity. Conditions: plasma. The method in brief: (§1)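 Male Wistar wild-type or Mrp2-deficient TR⁻ rats with femoral artery and vein cannulas. Sulfasalazine was given as a 5 mg/kg i.v. bolus and as a 20 mg/kg oral dose. Arterial plasma was sampled to 24 h and analysed for parent and sulfapyridine by LC-MS/MS. Noncompartmental parameters; n = 3, mean ± S.D.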

Data set [2] is described as follows: Clearance in MDR1A knockout Sprague-Dawley rat at 5 mg/kg, iv by LC-MS/MS analysis. More on the design: dose 5 mg/kg, route intravenous. Conditions: in vivo. The method in brief: (§2)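 Male Sprague-Dawley knockout or age/weight-matched wild-type rats with femoral artery and vein cannulas. Crossover design: day 0 i.v. bolus 5 mg/kg sulfasalazine in water at pH 9–10, then day 3 gavage 20 mg/kg in 0.5% carboxymethyl cellulose/PBS pH 7.4. Arterial plasma was sampled to 24 h. Sulfasalazine and sulfapyridine were measured by LC-MS/MS (1–5000 ng/ml). Parameters are noncompartmental; n = 4–8, mean ± S.D.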

Data set [3] is described as follows: Tmax in MRP2 knockout Sprague-Dawley rat at 20 mg/kg, po by LC-MS/MS analysis. On the set-up: dose 20 mg/kg, route oral. The settings on record: in vivo. The procedure, abridged:
(§3)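 Male Sprague-Dawley rats (knockout or wild type, matched for age and weight) with femoral artery and vein cannulas, recovered ≥2 days. In an i.v./oral crossover with a 3-day washout, sulfasalazine was given by oral gavage at 20 mg/kg in 0.5% carboxymethyl cellulose/PBS pH 7.4. Arterial plasma was sampled 0–24 h and analysed by LC-MS/MS (1–5000 ng/ml). Noncompartmental analysis; n = 4 to 8.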

Data set [4] is described as follows: Volume of distribution at steady state in MDR1A knockout Sprague-Dawley rat at 5 mg/kg, iv by LC-MS/MS analysis. More on the design: dose 5 mg/kg, route intravenous. The settings on record: in vivo, read-out: Vdss. The method in brief: (§4)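 Male Sprague-Dawley knockout rats or wild-type rats matched for age and weight, with femoral artery and vein cannulas. Crossover design: sulfasalazine 5 mg/kg iv bolus (water, pH 9–10) on day 0, then 20 mg/kg oral gavage (0.5% carboxymethyl cellulose in PBS, pH 7.4) on day 3. Arterial plasma collected 0–24 h. Sulfasalazine and sulfapyridine measured by LC-MS/MS; noncompartmental parameters; mean ± S.D., n = 4 to 8.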

Data set [5] can be described thus: Tmax in MDR1A knockout Sprague-Dawley rat at 20 mg/kg, po by LC-MS/MS analysis. On the set-up: dose 20 mg/kg, route oral. The settings on record: in vivo. The procedure, abridged: as §3
A short description of data set [6]: Cmax in wild-type Wistar rat at 5 mg/kg, po by LC-MS/MS analysis. The settings on record: in vivo. More on the design: dose 5 mg/kg, route oral.
Data set [7] can be described thus: Half life in wild-type Wistar rat at 5 mg/kg, iv by LC-MS/MS analysis. On the set-up: dose 5 mg/kg, route intravenous. Conditions: in vivo. The method in brief: (§5)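 Male Wistar wild-type rats and Mrp2-deficient TR⁻ rats with femoral artery and vein cannulas. Sulfasalazine given as an iv bolus (5 mg/kg, water at pH 9–10) and by oral gavage, each followed by arterial plasma sampling over 24 h. Sulfasalazine and sulfapyridine measured by LC-MS/MS; noncompartmental parameters; mean ± S.D., n = 3.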

Data set [8] in a line: AUC (infinity) in MRP2 knockout Sprague-Dawley rat at 5 mg/kg, iv by LC-MS/MS analysis. More on the design: time infinity, dose 5 mg/kg, route intravenous. The settings on record: plasma. The method in brief:
as §2

Data set [9] can be described thus: Half life in BCRP knockout Sprague-Dawley rat at 20 mg/kg, po by LC-MS/MS analysis. Conditions: in vivo. On the set-up: dose 20 mg/kg, route oral. The procedure, abridged: as §4
Data set [10] can be described thus: AUC (infinity) in wild-type Wistar rat at 5 mg/kg, po by LC-MS/MS analysis. More on the design: time infinity, dose 5 mg/kg, route oral. The settings on record: plasma.
Data set [11] is described as follows: Half life in BCRP knockout Sprague-Dawley rat at 5 mg/kg, iv by LC-MS/MS analysis. On the set-up: dose 5 mg/kg, route intravenous. Conditions: in vivo. The procedure, abridged: as §4
Data set [12] can be described thus: Oral bioavailability in BCRP knockout Sprague-Dawley rat at 20 mg/kg by LC-MS/MS analysis. The settings on record: in vivo. The method in brief: as §4
Data set [13] can be described thus: AUC (infinity) in MDR1A knockout Sprague-Dawley rat at 20 mg/kg, po by LC-MS/MS analysis. On the set-up: time infinity, dose 20 mg/kg, route oral. Conditions: plasma. The procedure, abridged:
as §2

The nature of data set [14]: Half life in wild-type Wistar rat at 5 mg/kg, po by LC-MS/MS analysis. On the set-up: dose 5 mg/kg, route oral. The settings on record: in vivo. The method in brief:
as §5

Data set [15] is described as follows: Clearance in BCRP knockout Sprague-Dawley rat at 5 mg/kg, iv by LC-MS/MS analysis. On the set-up: dose 5 mg/kg, route intravenous. Conditions: in vivo. The method in brief:
as §2

The nature of data set [16]: Half life in MRP2 knockout Sprague-Dawley rat at 5 mg/kg, iv by LC-MS/MS analysis. On the set-up: dose 5 mg/kg, route intravenous. Conditions: in vivo. The method in brief:
as §4

The nature of data set [17]: Cmax in MRP2-deficient Wistar rat at 5 mg/kg, po by LC-MS/MS analysis. More on the design: dose 5 mg/kg, route oral. Conditions: in vivo.
Data set [18] is described as follows: AUC (infinity) in wild-type Wistar rat at 5 mg/kg, iv by LC-MS/MS analysis. On the set-up: time infinity, dose 5 mg/kg, route intravenous. The settings on record: plasma. The method in brief:
as §1

As usually defined, the AUC(0-inf) is the area under the concentration-time curve extrapolated to infinity. High values mean high exposure, low ones low exposure. The clearance is the rate of elimination divided by the concentration. As usually defined, the Tmax is the time at which the peak concentration occurs. In general, Cmax refers to the maximum level reached in the sampled fluid or tissue. For orientation: half-life means the time in which the quantity being followed falls by half. The bioavailability is the share of a dose that reaches the circulation, judged against a reference dose that is usually intravenous. With `O=C(O)c1cc(/N=N/c2ccc(S(=O)(=O)Nc3ccccn3)cc2)ccc1O` [SULFASALAZINE], the total exposure AUC(0-inf) in data set [1] is 7730 ng·h/mL; in [8] it was 4320 ng·h/mL; in data set [10], 1810 ng·h/mL; in data set [13], 711 ng·h/mL; in data set [18], 12300 ng·h/mL. In addition, the results for the clearance in [2] and in data set [15] were 13.5 mL/min/kg and 7.8 mL/min/kg, respectively. The Tmax in [3] stood at 0.25 h; in data set [5], 0.3 h. In [4], the Vd is 0.285 L/kg. For the same molecule, the values for the Cmax in [6] and in data set [17] were 490 ng/mL and 144 ng/mL, respectively. Further, the half-life in [7] is 1.5 h; in data set [9] it was 1.9 h; in data set [11] it was 1.4 h; in [14], 2.1 h; in data set [16], 4.3 h. The bioavailability in data set [12] was 30%.
